According to ChEMBL document CHEMBL1765064, “Discovery of potent and selective inhibitors of ataxia telangiectasia mutated and Rad3 related (ATR) protein kinase as potential anticancer agents” (J Med Chem, 2011):

Assays:
[1] = molecular target: T1, Serine/threonine-protein kinase ATR (Homo sapiens, UniProt Q13535); test: Inhibition of full length recombinant ATR after 24 hrs by radiometric phosphate incorporation assay
Method in brief: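 Radiometric [γ-33P]ATP incorporation into target peptide. Full-length ATR and ATM were made in-house; DNA-PK was purchased. Kinase, buffer and peptide were premixed, then compound was added in DMSO (7% final DMSO). Reactions started with ATP at 25 °C and were stopped with phosphoric acid (100 mM final) plus ATP (0.66 μM final). Peptide was captured on phosphocellulose, washed, and scintillation-counted.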

[2] = molecular target: Serine-protein kinase ATM (Homo sapiens, UniProt Q13315); test: Inhibition of full length recombinant ATM after 24 hrs by radiometric phosphate incorporation assay
[3] = molecular target: DNA-dependent protein kinase catalytic subunit (Homo sapiens, UniProt P78527); test: Inhibition of DNAPK after 2 hrs by radiometric phosphate incorporation assay
[4] = molecular target: T1, Serine/threonine-protein kinase ATR; test: Inhibition of ATR in human HT-29 cells assessed as hydroxyurea-induced phosphorylation of H2AX by immunofluorescence microscopy; assay type: cell-based
Cytochrome P450 3A4 = Cytochrome P450 3A4 (Homo sapiens, UniProt P08684); test: Inhibition of CYP3A4; assay type: ADME
Cytochrome P450 3A4, sequence (P08684 whole entry): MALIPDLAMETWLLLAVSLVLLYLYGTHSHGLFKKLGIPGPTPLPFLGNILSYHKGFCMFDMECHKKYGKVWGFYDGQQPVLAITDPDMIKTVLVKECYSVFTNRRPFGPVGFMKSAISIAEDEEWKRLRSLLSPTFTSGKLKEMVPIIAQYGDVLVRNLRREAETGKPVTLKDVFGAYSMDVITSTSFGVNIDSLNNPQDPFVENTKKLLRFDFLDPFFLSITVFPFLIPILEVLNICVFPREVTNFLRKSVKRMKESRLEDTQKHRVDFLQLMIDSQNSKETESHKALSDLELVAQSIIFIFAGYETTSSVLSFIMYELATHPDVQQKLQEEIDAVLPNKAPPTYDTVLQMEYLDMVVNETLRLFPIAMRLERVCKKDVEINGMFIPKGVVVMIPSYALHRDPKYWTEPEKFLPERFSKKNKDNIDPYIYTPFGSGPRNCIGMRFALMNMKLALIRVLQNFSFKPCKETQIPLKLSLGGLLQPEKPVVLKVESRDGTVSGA

DNA-dependent protein kinase catalytic subunit, sequence (P78527 whole entry): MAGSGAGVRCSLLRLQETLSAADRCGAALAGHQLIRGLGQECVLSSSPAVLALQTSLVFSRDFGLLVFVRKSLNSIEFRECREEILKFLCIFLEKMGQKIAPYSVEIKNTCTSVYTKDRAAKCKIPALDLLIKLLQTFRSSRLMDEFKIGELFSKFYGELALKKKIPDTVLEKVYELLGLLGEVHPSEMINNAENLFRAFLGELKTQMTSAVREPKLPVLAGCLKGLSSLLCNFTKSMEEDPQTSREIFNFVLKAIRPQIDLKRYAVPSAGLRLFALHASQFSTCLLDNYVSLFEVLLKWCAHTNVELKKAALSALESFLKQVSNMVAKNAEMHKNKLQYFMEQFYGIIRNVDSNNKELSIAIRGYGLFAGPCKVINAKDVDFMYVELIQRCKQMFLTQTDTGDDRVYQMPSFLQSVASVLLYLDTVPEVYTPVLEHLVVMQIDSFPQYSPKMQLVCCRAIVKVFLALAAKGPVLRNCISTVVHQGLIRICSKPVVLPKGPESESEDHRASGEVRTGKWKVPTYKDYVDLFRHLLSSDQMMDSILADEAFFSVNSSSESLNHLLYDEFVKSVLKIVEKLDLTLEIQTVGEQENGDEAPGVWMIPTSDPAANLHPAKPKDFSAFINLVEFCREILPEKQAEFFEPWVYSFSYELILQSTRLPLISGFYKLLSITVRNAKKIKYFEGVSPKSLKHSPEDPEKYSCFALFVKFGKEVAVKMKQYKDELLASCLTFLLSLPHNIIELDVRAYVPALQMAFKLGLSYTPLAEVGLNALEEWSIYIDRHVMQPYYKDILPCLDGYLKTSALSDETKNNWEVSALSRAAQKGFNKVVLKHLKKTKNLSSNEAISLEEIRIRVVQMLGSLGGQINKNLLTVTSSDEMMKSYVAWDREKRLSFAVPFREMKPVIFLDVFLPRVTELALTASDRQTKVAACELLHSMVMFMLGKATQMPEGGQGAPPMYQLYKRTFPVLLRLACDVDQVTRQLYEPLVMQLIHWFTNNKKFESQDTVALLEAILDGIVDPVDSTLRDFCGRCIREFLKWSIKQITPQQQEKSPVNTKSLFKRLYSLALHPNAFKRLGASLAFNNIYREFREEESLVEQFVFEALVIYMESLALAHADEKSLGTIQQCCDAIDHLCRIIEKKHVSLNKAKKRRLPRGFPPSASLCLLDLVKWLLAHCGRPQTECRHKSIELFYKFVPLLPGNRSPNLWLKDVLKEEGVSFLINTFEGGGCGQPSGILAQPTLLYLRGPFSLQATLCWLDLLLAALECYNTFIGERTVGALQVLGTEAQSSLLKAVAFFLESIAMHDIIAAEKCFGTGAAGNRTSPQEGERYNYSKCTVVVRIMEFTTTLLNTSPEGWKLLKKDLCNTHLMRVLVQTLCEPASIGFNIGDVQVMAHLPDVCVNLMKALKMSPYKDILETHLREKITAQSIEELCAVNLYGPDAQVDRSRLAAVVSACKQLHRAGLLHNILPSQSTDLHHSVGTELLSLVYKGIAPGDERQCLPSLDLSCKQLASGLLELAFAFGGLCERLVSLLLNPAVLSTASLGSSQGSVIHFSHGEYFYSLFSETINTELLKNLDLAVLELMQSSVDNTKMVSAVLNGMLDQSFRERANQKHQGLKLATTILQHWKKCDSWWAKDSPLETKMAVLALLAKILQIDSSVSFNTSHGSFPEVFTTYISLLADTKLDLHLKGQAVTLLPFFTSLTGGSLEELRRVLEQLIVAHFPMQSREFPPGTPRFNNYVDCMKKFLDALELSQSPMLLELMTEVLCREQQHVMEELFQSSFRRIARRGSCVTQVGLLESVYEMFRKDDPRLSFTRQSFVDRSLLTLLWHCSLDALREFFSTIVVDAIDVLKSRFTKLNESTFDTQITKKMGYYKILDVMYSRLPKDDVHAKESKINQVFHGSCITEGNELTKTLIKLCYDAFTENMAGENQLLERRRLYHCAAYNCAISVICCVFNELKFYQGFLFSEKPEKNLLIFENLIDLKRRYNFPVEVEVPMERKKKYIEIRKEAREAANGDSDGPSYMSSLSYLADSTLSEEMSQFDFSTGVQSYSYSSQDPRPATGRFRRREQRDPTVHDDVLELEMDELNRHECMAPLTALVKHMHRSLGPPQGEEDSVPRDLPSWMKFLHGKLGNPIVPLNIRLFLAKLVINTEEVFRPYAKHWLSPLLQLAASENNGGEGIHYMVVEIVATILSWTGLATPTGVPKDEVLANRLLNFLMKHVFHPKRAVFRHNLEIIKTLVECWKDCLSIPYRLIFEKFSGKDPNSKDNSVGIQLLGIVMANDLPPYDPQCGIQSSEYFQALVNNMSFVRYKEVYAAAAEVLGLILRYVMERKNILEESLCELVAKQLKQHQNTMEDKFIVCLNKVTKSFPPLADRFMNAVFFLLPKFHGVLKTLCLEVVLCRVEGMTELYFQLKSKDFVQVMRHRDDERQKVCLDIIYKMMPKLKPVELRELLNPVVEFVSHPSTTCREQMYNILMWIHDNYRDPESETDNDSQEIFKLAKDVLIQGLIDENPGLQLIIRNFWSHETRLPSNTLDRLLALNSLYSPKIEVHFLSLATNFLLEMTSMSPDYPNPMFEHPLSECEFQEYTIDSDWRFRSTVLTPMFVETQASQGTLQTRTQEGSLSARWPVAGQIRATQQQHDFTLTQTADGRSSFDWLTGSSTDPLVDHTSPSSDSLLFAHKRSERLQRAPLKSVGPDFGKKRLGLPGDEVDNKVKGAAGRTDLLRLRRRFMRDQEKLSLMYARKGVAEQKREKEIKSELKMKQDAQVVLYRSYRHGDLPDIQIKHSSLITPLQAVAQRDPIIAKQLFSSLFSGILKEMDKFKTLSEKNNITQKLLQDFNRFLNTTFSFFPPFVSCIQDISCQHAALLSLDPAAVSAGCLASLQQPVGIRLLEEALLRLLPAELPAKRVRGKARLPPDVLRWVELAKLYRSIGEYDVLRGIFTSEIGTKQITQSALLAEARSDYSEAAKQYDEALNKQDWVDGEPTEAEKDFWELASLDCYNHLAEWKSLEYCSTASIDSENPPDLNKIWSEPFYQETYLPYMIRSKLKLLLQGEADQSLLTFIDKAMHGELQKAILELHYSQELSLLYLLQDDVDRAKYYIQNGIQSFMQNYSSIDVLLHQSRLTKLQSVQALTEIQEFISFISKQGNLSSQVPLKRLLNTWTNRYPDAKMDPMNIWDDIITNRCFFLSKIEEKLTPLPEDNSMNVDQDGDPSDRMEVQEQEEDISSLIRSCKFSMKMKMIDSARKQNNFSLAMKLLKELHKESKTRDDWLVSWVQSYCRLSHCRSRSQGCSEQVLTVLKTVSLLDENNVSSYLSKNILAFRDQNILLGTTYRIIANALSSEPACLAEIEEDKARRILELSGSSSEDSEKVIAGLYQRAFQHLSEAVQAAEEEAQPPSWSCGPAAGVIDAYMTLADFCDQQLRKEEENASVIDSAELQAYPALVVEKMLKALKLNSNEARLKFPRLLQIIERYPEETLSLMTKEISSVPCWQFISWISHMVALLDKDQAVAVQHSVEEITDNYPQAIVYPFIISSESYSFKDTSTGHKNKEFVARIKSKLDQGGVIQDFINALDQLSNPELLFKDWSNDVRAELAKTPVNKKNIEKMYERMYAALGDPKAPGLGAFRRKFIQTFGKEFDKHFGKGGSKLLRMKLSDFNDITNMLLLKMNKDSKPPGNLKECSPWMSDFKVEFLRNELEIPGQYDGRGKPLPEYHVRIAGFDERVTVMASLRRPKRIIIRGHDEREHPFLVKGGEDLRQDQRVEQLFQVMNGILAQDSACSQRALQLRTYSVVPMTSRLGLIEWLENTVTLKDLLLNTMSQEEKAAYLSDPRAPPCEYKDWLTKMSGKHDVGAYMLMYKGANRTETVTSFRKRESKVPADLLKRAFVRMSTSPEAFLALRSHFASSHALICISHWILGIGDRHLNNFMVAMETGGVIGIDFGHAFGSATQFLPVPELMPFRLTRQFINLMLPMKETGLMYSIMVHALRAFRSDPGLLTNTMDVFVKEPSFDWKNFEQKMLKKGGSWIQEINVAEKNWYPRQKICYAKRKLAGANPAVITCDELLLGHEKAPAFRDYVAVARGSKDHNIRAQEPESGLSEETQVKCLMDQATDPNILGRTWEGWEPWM

| Compound | IC50 [1] | IC50 [2] | IC50 [3] | IC50 [4] | IC50 (Cytochrome P450 3A4) |
| --- | --- | --- | --- | --- | --- |
| Nc1ncc(-c2cccc(Cl)c2)nc1C(=O)Nc1ccccc1 | 1.6 µM | > 8 µM | > 8 µM |  |  |
| Nc1ncc(-c2ccc(S(=O)(=O)[C@@H]3CCOC3)cc2)nc1C(=O)Nc1ccccc1 | 0.01 µM | 5 µM | 4.4 µM | 0.46 µM |  |
| C[S+]([O-])c1ccccc1-c1cnc(N)c(C(=O)Nc2ccccc2)n1 (stereo unspecified) | 0.13 µM | 3 µM | 2 µM |  |  |
| CS(=O)(=O)c1cccc(-c2cnc(N)c(C(=O)Nc3ccccc3)n2)c1 | 0.34 µM | 6.6 µM | 0.74 µM |  |  |
| CC(C)(C)S(=O)(=O)c1ccc(-c2cnc(N)c(C(=O)Nc3ccccc3)n2)cc1 | 0.006 µM | > 8 µM | > 8 µM | 1 µM |  |
| COc1cccc(-c2cnc(N)c(C(=O)Nc3ccccc3)n2)c1 | 2.2 µM | > 8 µM | 4.2 µM |  |  |
| CCC(C)S(=O)(=O)c1ccc(-c2cnc(N)c(C(=O)Nc3ccccc3)n2)cc1 (stereo unspecified) | 0.01 µM | 6.6 µM | > 8 µM | 1.6 µM |  |
| C[S+]([O-])c1ccc(-c2cnc(N)c(C(=O)Nc3ccccc3)n2)cc1 (stereo unspecified) | 0.056 µM | > 8 µM | 6.8 µM | 5.4 µM |  |
| Nc1ncc(-c2ccccc2O)nc1C(=O)Nc1ccccc1 | 2.4 µM | > 8 µM | > 8 µM |  |  |
| Nc1nccnc1C(=O)Nc1ccccc1 | 7.1 µM | > 8 µM | > 8 µM |  |  |
| COc1ccccc1-c1cnc(N)c(C(=O)Nc2ccccc2)n1 | 0.74 µM | > 8 µM | > 8 µM |  |  |
| N#Cc1ccc(-c2cnc(N)c(C(=O)Nc3ccccc3)n2)cc1 | 0.18 µM | > 8 µM | > 8 µM |  |  |
| Nc1ncc(-c2ccc(C(=O)N3CCCC3)cc2)nc1C(=O)Nc1ccccc1 | 0.054 µM | > 8 µM | 2.8 µM | 1.4 µM |  |
| COc1cc2c(c(OC)c1OC)-c1c(cc3c(c1OC)OCO3)CC(C)C(C)C2 (stereo unspecified) [SCHISANDRIN B] | 7.2 µM | 1740 µM |  |  |  |
| Cc1ccccc1-c1cnc(N)c(C(=O)Nc2ccccc2)n1 | 1.4 µM | > 8 µM | 1.4 µM |  |  |
| Nc1ncc(-c2ccccc2)nc1C(=O)Nc1ccccc1 | 0.62 µM | > 8 µM | > 8 µM | > 2.5 µM | > 100 µM |
| COc1ccc(-c2cnc(N)c(C(=O)Nc3ccccc3)n2)cc1 | 1.5 µM | > 8 µM | 6.6 µM |  |  |
| CNC(=O)c1ccc(-c2cnc(N)c(C(=O)Nc3ccccc3)n2)cc1 | 0.18 µM | 2.6 µM | 7 µM |  |  |
| CS(=O)(=O)c1ccccc1-c1cnc(N)c(C(=O)Nc2ccccc2)n1 | 1.3 µM | > 8 µM | > 8 µM |  |  |
| Nc1ncc(C2CCCCC2)nc1C(=O)Nc1ccccc1 | 3 µM | > 8 µM | > 8 µM |  |  |
| CS(=O)(=O)c1ccc(-c2cnc(N)c(-c3nc4ccccc4s3)n2)cc1 | 0.022 µM | 0.72 µM | 2.9 µM |  |  |
| CS(=O)(=O)c1ccc(-c2cnc(N)c(-c3nc4ccccc4o3)n2)cc1 | 0.036 µM | 0.84 µM | 1.4 µM |  |  |
| CS(=O)(=O)c1ccc(-c2cnc(N)c(C(=O)Nc3ccccc3)n2)cc1 | 0.026 µM | > 8 µM | 4.4 µM |  |  |
| N#Cc1ccccc1-c1cnc(N)c(C(=O)Nc2ccccc2)n1 | 0.024 µM | 0.32 µM | 0.72 µM |  |  |
| N#Cc1cccc(-c2cnc(N)c(C(=O)Nc3ccccc3)n2)c1 | 0.4 µM | > 8 µM | 2.2 µM |  |  |
